The source of these data is ChEMBL document CHEMBL4251649, “Discovery and optimization of phthalazinone derivatives as a new class of potent dengue virus inhibitors” (Eur J Med Chem, 2018).

What is called CC50 is the concentration at which the toxic effect on the cells reaches its halfway point. For orientation: IC50 means the concentration that inhibits the measured activity by half. As usually defined, the IC90 is the concentration needed for an effect of 90%. As usually defined, the Vdss is the apparent volume that relates the amount in the body to the concentration in plasma or blood. A high value points to extensive tissue distribution. As usually defined, the Tmax is the time from dosing to the highest level. What is called half-life is the time needed for the level to fall by half in the phase considered. Read a high half-life as slow loss. A word on the Cmax: it is the highest concentration seen after dosing. A word on the AUC(0-t): it is exposure summed from dosing to a finite time, without extrapolation to infinity. The low end stands for low exposure, the high end for high exposure. Broadly, the bioavailability is the share of a dose that reaches the circulation, judged against a reference dose that is usually intravenous. Lower therefore signals little systemic uptake.

Data set [1] can be described thus: Cytotoxicity against human HuH7 cells assessed as reduction in cell viability after 48 hrs by MTT assay. It is filed as cell-based, Huh-7. Summed up: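 The Huh7 cells were seeded and treated with compound in the same way as the antiviral assay, and viability was read by MTT reduction. CC50 is the compound concentration that lowered the readout to half of the no-compound control.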

Data set [2] is described as follows: Selectivity index, CC50 for human HuH7 cells to IC50 for DENV2 D2Y98P. In kind it is toxicity. Particulars: read-out: Ratio CC50/IC50. Summed up:
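SI is calculated as CC50 (MTT cytotoxicity in Huh7) divided by IC50 (qRT-PCR of DENV-2 D2Y98P supernatant RNA, Huh7, MOI 2, 48 h).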

In a further data set the test system is dengue virus type 2. Briefly: Antiviral activity against DENV2 D2Y98P infected in human HuH7 cells assessed as inhibition of viral RNA replication incubated for 48 hrs by qRT-PCR method. In kind it is functional, organism-based. Particulars: Huh-7, 48 h. In outline: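 Huh7 cells (4×10^4/well, 2% FBS DMEM, overnight) infected with DENV-2 D2Y98P at MOI 2 for 2 h, washed, then given compound in fresh medium; after 48 h the supernatant viral genomic RNA was extracted and quantified by one-step qRT-PCR; IC50 and IC90 were taken as 50% and 90% inhibition of RNA replication.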
Background: Quantitative PCR measures a nucleic acid by following its amplification.

In data set [3] the test system is Mus musculus. Kind of data set: Plasma clearance in CD-1 mouse at 2 mg/kg, iv. In kind it is ADME, organism-based. Particulars: in vivo. In outline:
(§1)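 Male CD-1 mice (18–22 g, n=3/group), fasted 12 h, were given 2 mg/kg IV. Femoral-vein blood (EDTA) was collected at 3 min, 0.25, 0.75, 2, 4, 8 and 24 h. Plasma was mixed with methanol:acetonitrile (1:1), stored at -20°C, and analysed by non-compartmental methods.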

The test system of data set [4] is Mus musculus. Kind of data set: Volume of distribution at steady state in CD-1 mouse at 2 mg/kg, iv. Particulars: in vivo. In kind it is ADME, organism-based. In outline: as §1
Data set [5] in a line: Tmax in CD-1 mouse at 10 mg/kg, po. In kind it is ADME, organism-based. Particulars: in vivo. Summed up: (§2)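 Male CD-1 mice (18–22 g, n=3/group), fasted 12 h and fed 2 h after dosing, received 10 mg/kg orally. Femoral-vein blood (EDTA) was drawn at 0.25, 0.5, 1, 2, 4, 8 and 24 h. Plasma was mixed with methanol:acetonitrile (1:1) and stored at -20°C. Parameters came from non-compartmental analysis.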

In data set [6] the test system is Mus musculus. Kind of data set: Half life in CD-1 mouse at 2 mg/kg, iv. Particulars: in vivo. It is filed as ADME, organism-based. Summed up: as §1
The nature of data set [7]: Half life in CD-1 mouse at 10 mg/kg, po. Particulars: in vivo. In kind it is ADME, organism-based. In outline:
as §2

Data set [8] can be described thus: Cmax in CD-1 mouse at 10 mg/kg, po. To be noted: in vivo. More on the design: dose 10 mg/kg, route oral. In kind it is ADME, organism-based. In outline:
as §2

In data set [9] the test system is Mus musculus. Briefly: AUClast in CD-1 mouse at 2 mg/kg, iv. More on the design: dose 2 mg/kg, time 0 - last, route intravenous. In kind it is ADME, organism-based. Particulars: in vivo. Summed up:
as §1

The nature of data set [10]: AUClast in CD-1 mouse at 10 mg/kg, po. In kind it is ADME, organism-based. More on the design: dose 10 mg/kg, time 0 - last, route oral. Particulars: in vivo. Summed up:
as §2

The nature of data set [11]: Oral bioavailability in CD-1 mouse at 10 mg/kg. It is filed as ADME, organism-based. Particulars: in vivo. Summed up: as §2

Take `CCCCOC(=O)Nc1ccc(Cn2nc(-c3ccc(F)cc3)c3ccccc3c2=O)cc1`: in [1], the CC50 at 48 h was 19.5 µM. In addition, in data set [2], the selectivity ratio was determined as 14.3.
For the compound `CN(C)CCCCOC(=O)Nc1ccc(Cn2nc(-c3cccc(C#N)c3)c3ccccc3c2=O)cc1`, in the data set with dengue virus type 2, the concentration for half-maximal inhibition (IC50) was 1.72 µM and the IC90 worked out at 5.09 µM. In addition, the CC50 at 48 h in data set [1] is 17.2 µM. Besides, the selectivity ratio in data set [2] turned out to be 10.
For `Nc1ccc(Cn2nc(-c3ccc(F)cc3)c3ccccc3c2=O)cc1`, in that order: 20 µM, > 80 µM, > 80 µM and > 4.
For `CN(C)CCCC(=O)Nc1ccc(Cn2nc(-c3ccc(F)cc3)c3ccccc3c2=O)cc1`, in that order: 1 µM, 8.42 µM, 38.2 µM and 38.2.
Taken in the same sequence, the figures for `COc1ccc(-c2nn(Cc3ccc(NC(=O)OCCCCN(C)C)cc3)c(=O)c3ccccc23)cc1` were 1.94 µM, 5.88 µM, 20.3 µM and 10.5.
Consider `CN(C)CCCCOC(=O)Nc1ccc(Cn2nc(-c3ccccc3C#N)c3ccccc3c2=O)cc1`, for which, in the data set with dengue virus type 2, the concentration for half-maximal inhibition (IC50) was 5.52 µM and the IC90 turned out to be 12.4 µM. Besides, in [1], the CC50 at 48 h was found to be 90.7 µM. In data set [2], the selectivity ratio was 16.4.
Taken in the same sequence, the figures for `CN(C)CCCCOC(=O)Nc1ccc(Cn2nc(-c3ccc(C(F)(F)F)cc3)c3ccccc3c2=O)cc1` were 1.47 µM, 6.61 µM, 3.36 µM and 2.3.
In the case of `COc1ccccc1-c1nn(Cc2ccc(NC(=O)OCCCCN(C)C)cc2)c(=O)c2ccccc12`, in the data set on dengue virus type 2, the IC50 was found to be 1.4 µM and the 90% effect concentration (IC90) worked out at 5.44 µM. Also, the CC50 at 48 h in [1] came to 44.8 µM. The selectivity ratio in data set [2] came to 32.
Take `COc1cccc(-c2nn(Cc3ccc(NC(=O)OCCCCN(C)C)cc3)c(=O)c3ccccc23)c1`: in the data set on dengue virus type 2, the IC50 amounted to 0.34 µM and the IC90 worked out at 1.58 µM. Besides, the CC50 at 48 h in [1] turned out to be 17.6 µM. Besides, the selectivity ratio in data set [2] turned out to be 51.8.
For `CN(C)CCCCOC(=O)Nc1ccc(Cn2nc(-c3ccc(F)cc3)c3ccccc3c2=O)cc1`, in that order: 0.62 µM, 4.27 µM, 19 µM and 30.7.
Taken in the same sequence, the figures for `CN(C)CCCCOC(=O)Nc1ccc(Cn2nc(-c3ccc(C#N)cc3)c3ccccc3c2=O)cc1` were 0.7 µM, 7.07 µM, 37 µM and 52.8.
`CN(C)CCCCOC(=O)Nc1ccccc1Cn1nc(-c2ccc(F)cc2)c2ccccc2c1=O`: in the data set with dengue virus type 2, the concentration for half-maximal inhibition (IC50) was 2.83 µM and the 90% effect concentration (IC90) was 13.2 µM. The CC50 at 48 h in [1] amounted to 48.5 µM. In addition, the selectivity ratio in data set [2] was found to be 17.1.
Taken in the same sequence, the figures for `CN(C)CCCCOC(=O)Nc1ccc(Cn2nc(-c3cnn(C)c3)c3ccccc3c2=O)cc1` were 6.53 µM, 43.3 µM, 55.9 µM and 8.5.
For `CC(c1ccc(NC(=O)OCCCCN(C)C)cc1)n1nc(-c2ccc(F)cc2)c2ccccc2c1=O` (stereo not given), in that order: 1.27 µM, 5.57 µM, 15.2 µM and 11.9.
Consider `CN(C)CCCCOC(=O)Nc1ccc(-n2nc(-c3ccc(F)cc3)c3ccccc3c2=O)cc1`, for which, in the data set with dengue virus type 2, the half-inhibitory concentration (IC50) turned out to be 1.34 µM and the IC90 amounted to 12.6 µM. The cytotoxic concentration (CC50) at 48 h in data set [1] was found to be 21.8 µM. In data set [2], the selectivity ratio is 16.2.
For `CN(C)CCCCOC(=O)Nc1ccc(Cn2nc(-c3ccccc3F)c3ccccc3c2=O)cc1`, in the data set on dengue virus type 2, the 50% inhibitory concentration (IC50) was determined as 1.32 µM and the IC90 came to 8.79 µM. In addition, in data set [1], the CC50 at 48 h was determined as 52.5 µM. Moreover, the selectivity ratio in data set [2] was 39.8.
For `CN(C)CCCCOC(=O)Nc1ccc(Cn2nc(-c3ccccc3)c3ccccc3c2=O)cc1`, in the data set on dengue virus type 2, the half-maximal inhibitory concentration (IC50) is 2.68 µM and the IC90 stood at 6.09 µM. In [1], the 50% cytotoxic concentration (CC50) at 48 h is 16 µM. Besides, the selectivity ratio in data set [2] turned out to be 5.99.
Consider `CN(C)CCCCOC(=O)Nc1ccc(Cn2nc(-c3cncnc3)c3ccccc3c2=O)cc1`, for which, in the data set on dengue virus type 2, the IC50 is 0.6 µM and the 90% effect concentration (IC90) is 62.4 µM. Besides, in data set [1], the CC50 at 48 h came to 65.3 µM. In data set [2], the selectivity ratio worked out at 109.
Taken in the same sequence, the figures for `CN(C)CCCCOC(=O)Nc1ccc(Cn2nc(-c3cccnc3)c3ccccc3c2=O)cc1` were 6.32 µM, 30.2 µM, 68 µM and 10.7.
Taken in the same sequence, the figures for `CN(C)CCCCOC(=O)Nc1cccc(Cn2nc(-c3ccc(F)cc3)c3ccccc3c2=O)c1` were 0.64 µM, 4.65 µM, 8.51 µM and 13.3.
Taken in the same sequence, the figures for `CN(C)CCCCOC(=O)Nc1ccc(Cn2nc(-c3ccncc3)c3ccccc3c2=O)cc1` were 22.9 µM, 40.9 µM, 62.7 µM and 2.7.
Take `CN(C)CCCCNC(=O)Nc1ccc(Cn2nc(-c3ccc(F)cc3)c3ccccc3c2=O)cc1`: the CC50 at 48 h in data set [1] turned out to be 46.6 µM. The selectivity ratio in [2] was 10.7.
For `CN(C)CCCCOC(=O)Nc1ccc(Cn2nc(-c3ccccc3C(F)(F)F)c3ccccc3c2=O)cc1`, in the data set on dengue virus type 2, the IC50 is 1.99 µM and the 90% effect concentration (IC90) was determined as 3.37 µM. In addition, the CC50 at 48 h in data set [1] amounted to 35.7 µM. In addition, in [2], the selectivity ratio stood at 18.
For `CN(C)CCCCOC(=O)Nc1ccc(Cn2nc(-c3cccc(F)c3)c3ccccc3c2=O)cc1`, in that order: 1.51 µM, 8.24 µM, 37.4 µM and 24.7.
As for `CN(C)CCCCOC(=O)Nc1ccc(Cn2nc(-c3cccc(C(F)(F)F)c3)c3ccccc3c2=O)cc1`, in the data set on dengue virus type 2, the IC50 was 0.13 µM and the concentration for an effect of 90% (IC90) turned out to be 1.15 µM. The cytotoxic concentration (CC50) at 48 h in [1] was 11.6 µM. The selectivity ratio in data set [2] is 89.2. Also, the CL in the data set with Mus musculus [3] turned out to be 0.833 mL/min/kg. This compound gave a Vdss with Mus musculus [4] of 17.137 L/kg. For the same compound, the Tmax in data set [5] is 8 h. This compound also came in with a t1/2 with Mus musculus [6] of 4.33 h. Further, in data set [7], the half-life is 2.91 h. In [8], the Cmax was 94.5 ng/mL. In the data set with Mus musculus [9], the AUClast was determined as 505 ng·h/mL. For the same compound, in data set [10], the AUC(0-t) amounted to 883 ng·h/mL. The compound further had a bioavailability in data set [11] of 34.9%.
